Measurements published in publication PMC4857835 (Investigative Ophthalmology & Visual Science, 2016).

How the values were obtained:
[1] = tested on: VEGF-induced retinal thickening; experiment: VEGF-induced retinal thickening in mice; format: in vivo, WT mice (C57Bl/6); conditions: 1.60 mg/kg/d s.c. osmotic pump, VEGF 100 ng/eye
thrombin = thrombin (Homo sapiens, UniProt P00734); experiment: Trypsin-like protease enzyme activity assay; format: biochemical
How it was run: (§1)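 Each human protease (plasmin, thrombin, trypsin, KLK1, factor XIa) is run with a suitable fluorogenic substrate. Km comes from a standard Michaelis-Menten transformation, and assays run at substrate Km. Fluorescence is read over 5 min and the linear rate per min is expressed as % activity. IC50 is 50% inhibition of uninhibited activity, and fold selectivity is relative to the human PKal IC50.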

[2] = tested on: VEGF-induced retinal thickening; experiment: VEGF-induced retinal thickening in rats; format: in vivo, Sprague-Dawley rats; conditions: 0.58 mg/kg/d s.c. osmotic pump, VEGF 10 ng/eye, 48 hours, P < 0.001
How it was run: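 Male Sprague-Dawley rats (10 weeks) got test compound 0.58 mg/kg/d or vehicle (10% PEG400 in PBS) by s.c. osmotic pump, started 1 day before 5 µL intravitreal VEGF 10 ng/eye or PBS. SD-OCT (2.5×2.5 mm volume centred on the optic nerve head) gave RPE-to-RNFL thickness 800 µm from centre at baseline, 24 and 48 h. Change from baseline was compared with vehicle-treated rats.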

plasmin = plasmin (Homo sapiens, UniProt P00747); experiment: Trypsin-like protease enzyme activity assay; format: biochemical
plasmin, sequence (P00747 581-810 limits assumed): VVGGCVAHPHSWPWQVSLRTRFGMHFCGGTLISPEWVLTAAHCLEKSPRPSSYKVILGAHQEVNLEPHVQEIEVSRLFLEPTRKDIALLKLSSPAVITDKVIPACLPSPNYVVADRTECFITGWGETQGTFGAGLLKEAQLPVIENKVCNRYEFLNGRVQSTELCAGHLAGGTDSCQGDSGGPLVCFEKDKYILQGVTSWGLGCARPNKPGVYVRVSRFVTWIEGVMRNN
plasmin, sequence (P00747 97-580 partner limits assumed): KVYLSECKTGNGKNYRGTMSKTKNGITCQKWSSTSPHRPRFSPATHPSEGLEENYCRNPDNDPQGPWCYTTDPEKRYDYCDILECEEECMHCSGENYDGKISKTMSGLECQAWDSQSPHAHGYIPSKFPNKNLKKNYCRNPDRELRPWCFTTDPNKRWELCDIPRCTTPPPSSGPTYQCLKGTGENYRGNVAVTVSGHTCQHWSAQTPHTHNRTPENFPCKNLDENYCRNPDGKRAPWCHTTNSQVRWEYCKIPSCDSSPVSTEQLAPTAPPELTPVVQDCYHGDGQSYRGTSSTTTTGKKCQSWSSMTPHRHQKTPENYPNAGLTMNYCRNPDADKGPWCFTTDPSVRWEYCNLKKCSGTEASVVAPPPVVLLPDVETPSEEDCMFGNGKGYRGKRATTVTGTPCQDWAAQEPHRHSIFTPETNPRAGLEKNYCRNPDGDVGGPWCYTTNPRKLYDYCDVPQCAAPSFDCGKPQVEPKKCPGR
How it was run: as §1

KLK1 tissue kallikrein = KLK1 tissue kallikrein (Homo sapiens, UniProt P06870); experiment: Trypsin-like protease enzyme activity assay; format: biochemical
KLK1 tissue kallikrein, sequence (P06870 25-262): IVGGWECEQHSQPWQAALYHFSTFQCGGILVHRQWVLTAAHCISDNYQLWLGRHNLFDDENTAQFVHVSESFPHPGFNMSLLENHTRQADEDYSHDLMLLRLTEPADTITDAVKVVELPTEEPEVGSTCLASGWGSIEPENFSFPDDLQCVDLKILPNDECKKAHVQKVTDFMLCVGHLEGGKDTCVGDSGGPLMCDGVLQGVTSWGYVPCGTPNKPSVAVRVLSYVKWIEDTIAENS
How it was run: as §1

trypsin = experiment: Trypsin-like protease enzyme activity assay; format: biochemical, human
How it was run: as §1

[3] = target: rat PKal (plasma kallikrein) (Rattus norvegicus, UniProt P14272); experiment: PKal protease activity assay, fluorogenic substrate H-D-Pro-Phe-Arg-AFC; format: biochemical
rat PKal (plasma kallikrein), sequence (P14272 391-638 limits assumed): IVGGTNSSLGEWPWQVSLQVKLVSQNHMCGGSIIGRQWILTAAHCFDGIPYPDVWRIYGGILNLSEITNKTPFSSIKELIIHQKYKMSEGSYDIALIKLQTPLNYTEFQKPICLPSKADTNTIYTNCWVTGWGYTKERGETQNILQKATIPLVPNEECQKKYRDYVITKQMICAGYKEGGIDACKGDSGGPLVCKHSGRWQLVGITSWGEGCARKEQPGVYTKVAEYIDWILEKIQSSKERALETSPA
rat PKal (plasma kallikrein), sequence (P14272 20-390 partner limits assumed): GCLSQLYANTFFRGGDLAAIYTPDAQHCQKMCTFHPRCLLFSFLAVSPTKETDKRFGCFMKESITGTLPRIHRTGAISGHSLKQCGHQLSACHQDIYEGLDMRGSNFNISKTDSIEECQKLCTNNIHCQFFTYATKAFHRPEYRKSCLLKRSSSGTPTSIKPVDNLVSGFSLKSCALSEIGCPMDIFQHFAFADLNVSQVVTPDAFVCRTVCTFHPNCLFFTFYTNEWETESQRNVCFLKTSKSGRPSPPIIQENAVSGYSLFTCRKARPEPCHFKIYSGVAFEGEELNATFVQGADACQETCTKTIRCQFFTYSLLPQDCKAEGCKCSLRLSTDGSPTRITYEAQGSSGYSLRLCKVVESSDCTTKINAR
How it was run: (§2)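 Purified mouse or rat plasma kallikrein with fluorogenic H-D-Pro-Phe-Arg-AFC at substrate Km, with test compound present. Liberated fluorescence is monitored over 5 min and the linear rate per min is calculated. IC50 is the inhibitor concentration giving 50% inhibition of uninhibited enzyme activity (100%).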

[4] = In vivo pharmacokinetics following subcutaneous dosing; set-up: species or system male SD rats; conditions: male, SD, rat, plasma, sc, 10 mg/kg
[5] = target: human PKal (plasma kallikrein) (Homo sapiens, UniProt P03952); experiment: PKal protease activity assay, fluorogenic substrate H-D-Pro-Phe-Arg-AFC; format: biochemical
human PKal (plasma kallikrein), sequence (P03952 391-638 limits assumed): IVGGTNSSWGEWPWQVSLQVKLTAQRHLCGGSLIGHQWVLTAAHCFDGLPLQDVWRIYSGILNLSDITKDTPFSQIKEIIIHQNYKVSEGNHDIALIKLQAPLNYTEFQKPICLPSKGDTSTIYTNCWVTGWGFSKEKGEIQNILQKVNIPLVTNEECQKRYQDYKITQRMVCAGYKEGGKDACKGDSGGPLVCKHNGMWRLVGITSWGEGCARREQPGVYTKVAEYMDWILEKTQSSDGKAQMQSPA
human PKal (plasma kallikrein), sequence (P03952 20-390 partner limits assumed): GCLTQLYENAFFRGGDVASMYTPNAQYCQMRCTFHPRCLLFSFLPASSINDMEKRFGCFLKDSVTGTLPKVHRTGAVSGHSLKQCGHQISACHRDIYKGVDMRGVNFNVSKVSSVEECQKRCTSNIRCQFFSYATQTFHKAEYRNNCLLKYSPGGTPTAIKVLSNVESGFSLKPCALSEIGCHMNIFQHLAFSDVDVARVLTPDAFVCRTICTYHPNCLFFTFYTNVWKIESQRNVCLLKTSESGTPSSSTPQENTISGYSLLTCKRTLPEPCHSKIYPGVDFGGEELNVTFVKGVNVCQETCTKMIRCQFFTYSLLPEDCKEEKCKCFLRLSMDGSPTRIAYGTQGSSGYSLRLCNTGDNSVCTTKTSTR
How it was run: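 Purified human plasma kallikrein with fluorogenic H-D-Pro-Phe-Arg-AFC at its Km concentration, plus test compound. Fluorescence is followed over 5 min and the linear rate per min is taken. IC50 is the concentration giving 50% inhibition of uninhibited activity (100%). Fold selectivity is each related protease's IC50 relative to the human PKal IC50.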

factor XIa = factor XIa (Homo sapiens, UniProt P03951); experiment: Trypsin-like protease enzyme activity assay; format: biochemical
factor XIa, sequence (P03951 388-625 limits assumed): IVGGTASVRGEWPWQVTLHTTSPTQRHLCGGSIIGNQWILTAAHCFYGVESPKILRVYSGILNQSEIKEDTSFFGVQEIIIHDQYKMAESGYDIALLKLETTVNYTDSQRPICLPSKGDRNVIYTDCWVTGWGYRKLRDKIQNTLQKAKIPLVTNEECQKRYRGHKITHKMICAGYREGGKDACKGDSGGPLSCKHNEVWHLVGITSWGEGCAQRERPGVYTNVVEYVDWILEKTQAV
factor XIa, sequence (P03951 19-387 partner limits assumed): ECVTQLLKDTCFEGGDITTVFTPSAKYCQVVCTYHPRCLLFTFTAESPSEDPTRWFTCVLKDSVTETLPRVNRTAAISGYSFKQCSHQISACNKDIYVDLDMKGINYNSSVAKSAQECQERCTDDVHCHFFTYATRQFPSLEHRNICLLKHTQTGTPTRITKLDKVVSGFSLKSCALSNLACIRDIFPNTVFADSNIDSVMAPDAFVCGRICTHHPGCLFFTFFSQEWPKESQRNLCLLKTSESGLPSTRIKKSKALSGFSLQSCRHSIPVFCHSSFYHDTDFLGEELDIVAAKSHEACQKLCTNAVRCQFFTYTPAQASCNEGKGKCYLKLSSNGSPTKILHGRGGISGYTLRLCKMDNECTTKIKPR
How it was run: as §1

[6] = target: mouse PKal (plasma kallikrein) (Mus musculus, UniProt P26262); experiment: PKal protease activity assay, fluorogenic substrate H-D-Pro-Phe-Arg-AFC; format: biochemical
mouse PKal (plasma kallikrein), sequence (P26262 391-638 limits assumed): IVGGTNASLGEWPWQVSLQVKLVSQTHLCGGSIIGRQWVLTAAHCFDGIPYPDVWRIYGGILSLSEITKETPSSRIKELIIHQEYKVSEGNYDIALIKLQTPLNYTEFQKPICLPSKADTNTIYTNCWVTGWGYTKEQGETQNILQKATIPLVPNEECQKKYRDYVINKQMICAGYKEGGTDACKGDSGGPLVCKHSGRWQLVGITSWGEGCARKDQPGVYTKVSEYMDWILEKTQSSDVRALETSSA
mouse PKal (plasma kallikrein), sequence (P26262 20-390 partner limits assumed): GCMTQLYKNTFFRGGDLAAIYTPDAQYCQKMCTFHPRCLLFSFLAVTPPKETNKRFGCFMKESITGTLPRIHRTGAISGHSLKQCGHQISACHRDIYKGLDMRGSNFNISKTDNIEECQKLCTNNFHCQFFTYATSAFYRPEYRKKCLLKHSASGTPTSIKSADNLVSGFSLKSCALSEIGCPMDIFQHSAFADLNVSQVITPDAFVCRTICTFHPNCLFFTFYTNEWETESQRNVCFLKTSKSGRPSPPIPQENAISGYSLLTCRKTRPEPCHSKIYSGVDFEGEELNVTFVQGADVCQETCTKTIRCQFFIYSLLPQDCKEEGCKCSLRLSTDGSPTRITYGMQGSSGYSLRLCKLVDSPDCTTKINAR
How it was run: as §2

With `CCOc1ccc(C[C@@H](N)C(=O)N[C@@H](Cc2ccccc2)C(=O)NC2CCN(C(=N)N)CC2)cc1.O=C(O)C(F)(F)F.O=C(O)C(F)(F)F` [VA999272, (R)-2-amino-N-[(S)-1-(1-carbamimidoyl-piperidin-4-ylcarbamoyl)-2-phenyl-ethyl]-3-(4-ethoxy-phenyl)-propionamide ditrifluoroacetate] the “reduction of VEGF effect on retinal thickness vs vehicle-treated” value ([1]; 24 hours, P = 0.039) was 36%, the “reduction of VEGF effect on retinal thickness vs vehicle-treated” value ([1]; 48 hours, P < 0.001) was 57% and the IC50 (thrombin) was 9.1 µM. The “Fold selectivity to human PKal” value (thrombin; thrombin IC50 vs human PKal IC50) was 2291, the “reduction of VEGF-induced retinal thickening vs vehicle-treated” value [2] was 53% and the IC50 (plasmin) was 23.1 µM. For the same compound, the “Fold selectivity to human PKal” value (plasmin; plasmin IC50 vs human PKal IC50) was 5821, the IC50 (KLK1 tissue kallikrein) was 33.5 µM and the “Fold selectivity to human PKal” value (KLK1 tissue kallikrein; KLK1 IC50 vs human PKal IC50) was 8414. For the same compound, the IC50 (trypsin; read-out: Mean IC50 Trypsin, substrate at Km) was 38.9 µM, the “Fold selectivity to human PKal” value (trypsin; trypsin IC50 vs human PKal IC50) was 9772 and the IC50 [3] was 0.00654 ± 0.00076 µM. The Cmax [4] was 974 ng/mL, the Tmax [4] was 1.5 h and the half-life [4] was 3.55 h. The IC50 [5] was 0.00398 ± 0.00361 µM, the “Fold selectivity to human PKal” value ([5]; PKal itself (reference)) was 1 and the “selectivity to PKal over closely related trypsin-like serine proteases” value ([5]; vs KLK1, factor XIIa, factor XIa, thrombin, plasmin, trypsin) was greater than 1000 fold. The IC50 (factor XIa) was greater than 10 µM, the “Fold selectivity to human PKal” value (factor XIa; factor XIa IC50 vs human PKal IC50) was greater than 2513 and the IC50 [6] was 0.00118 ± 0.00025 µM.
